From paper PMC7686291 (Psychopharmacology, 2020)
Structures can show the parent of a compound that is named as a salt.

Key:
[1] = target: norepinephrine transporters (NET) (Rattus norvegicus, UniProt Q63380); test: Transporter release assay, [3H]MPP+ via NET, rat brain synaptosomes; format: biochemical; details: for Times more potent than MDA at NET release / Times more potent than MDMA at NET release: ratio of EC50 values, synaptosomes; for Emax: read-out: NET release %Emax; for NET release %Emax: % of maximal release defined with 10 μM tyramine
norepinephrine transporters (NET), sequence (Q63380 1-617): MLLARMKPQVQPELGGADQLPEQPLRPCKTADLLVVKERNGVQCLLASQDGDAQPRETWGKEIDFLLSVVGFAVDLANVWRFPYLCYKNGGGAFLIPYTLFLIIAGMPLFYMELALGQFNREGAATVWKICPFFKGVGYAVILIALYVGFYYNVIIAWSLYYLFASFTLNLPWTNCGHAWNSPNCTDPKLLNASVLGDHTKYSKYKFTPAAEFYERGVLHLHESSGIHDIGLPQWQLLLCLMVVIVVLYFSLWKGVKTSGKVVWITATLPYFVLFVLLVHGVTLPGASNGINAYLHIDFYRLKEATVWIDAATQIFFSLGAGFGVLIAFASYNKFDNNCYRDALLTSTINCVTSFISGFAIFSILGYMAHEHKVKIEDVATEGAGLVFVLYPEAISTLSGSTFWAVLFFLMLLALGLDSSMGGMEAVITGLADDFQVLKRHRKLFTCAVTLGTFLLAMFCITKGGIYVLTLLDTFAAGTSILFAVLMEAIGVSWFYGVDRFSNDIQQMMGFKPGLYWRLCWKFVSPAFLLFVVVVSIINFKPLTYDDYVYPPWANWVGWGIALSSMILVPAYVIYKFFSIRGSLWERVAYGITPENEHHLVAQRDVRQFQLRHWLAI
Summary of the method: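 Male Sprague-Dawley rat whole brain minus striatum and cerebellum gave synaptosomes in 10% sucrose with 1 μM reserpine, 100 nM GBR12935 and citalopram. After 1 h preloading with 9 nM [3H]MPP+ in Krebs-phosphate buffer, incubated 30 min with varied test compound concentrations. Filtration, then scintillation counting of retained radioactivity. EC50 from non-linear regression; efficacy as % of 10 μM tyramine release.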

[2] = target: serotonin transporters (SERT) (Rattus norvegicus, UniProt P31652); test: Transporter release assay, [3H]5-HT via SERT, rat brain synaptosomes; format: biochemical; details: for Emax: read-out: SERT release %Emax; for SERT release %Emax: % of maximal release defined with 100 μM tyramine
serotonin transporters (SERT), sequence (P31652 whole entry): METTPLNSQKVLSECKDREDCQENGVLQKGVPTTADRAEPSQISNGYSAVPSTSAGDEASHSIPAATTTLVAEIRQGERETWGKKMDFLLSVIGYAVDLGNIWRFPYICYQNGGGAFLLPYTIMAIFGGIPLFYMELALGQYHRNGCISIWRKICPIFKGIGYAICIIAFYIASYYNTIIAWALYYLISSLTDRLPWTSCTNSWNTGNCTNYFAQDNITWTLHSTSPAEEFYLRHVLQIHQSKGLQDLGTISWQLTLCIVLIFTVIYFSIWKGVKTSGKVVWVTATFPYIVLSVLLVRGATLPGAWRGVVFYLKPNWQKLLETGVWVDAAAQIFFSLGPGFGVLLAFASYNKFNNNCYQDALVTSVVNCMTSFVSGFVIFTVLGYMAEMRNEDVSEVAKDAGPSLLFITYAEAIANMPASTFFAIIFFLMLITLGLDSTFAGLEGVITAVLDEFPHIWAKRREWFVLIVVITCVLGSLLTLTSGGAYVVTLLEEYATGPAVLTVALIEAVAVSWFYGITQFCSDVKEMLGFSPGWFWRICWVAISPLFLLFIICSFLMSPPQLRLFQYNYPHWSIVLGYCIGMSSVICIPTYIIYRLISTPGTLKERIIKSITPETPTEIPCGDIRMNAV
Summary of the method: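 Synaptosomes from whole brain minus striatum and cerebellum of male Sprague-Dawley rats, made in 10% sucrose with 1 μM reserpine plus 100 nM GBR12935 and nomifensine. Preloaded 1 h to steady state with 5 nM [3H]5-HT in Krebs-phosphate buffer, then incubated 5 min with test compound at various concentrations. Stopped by vacuum filtration; retained label counted by scintillation. EC50 from non-linear regression; efficacy as % of release by 100 μM tyramine.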

conscious male rats = test: Horizontal ambulation; format: in vivo, rat; details: for Duration of behavioral activation (forward ambulation) post-injection: i.v.
Summary of the method: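 Conscious, tethered male Sprague-Dawley rats (300–400 g) with jugular catheters were placed overnight in photobeam arenas during accumbens microdialysis. Horizontal-plane movement was counted in 20-min bins over 120 min. Two i.v. injections: first dose at time zero, threefold higher dose 60 min later. Saline (1 mL/kg) controls; n = 7/group. Data normalized to three preinjection bins; dose × time ANOVA versus saline with Bonferroni tests.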

[3] = tested on: extracellular dopamine in nucleus accumbens; test: In vivo microdialysis in nucleus accumbens, dialysate dopamine; design: species or system rat; details: male rats; for Peak increase of dialysate dopamine above baseline: 1.0 mg/kg i.v. given 60 min after 0.3 mg/kg
Summary of the method: (§1)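 Male Sprague-Dawley rats (300–400 g) were fitted with a jugular catheter and a nucleus accumbens guide cannula under pentobarbital (60 mg/kg i.p.), with ≥1 week recovery. Probes (2×0.5 mm) were perfused with Ringers' at 0.6 μL/min overnight. 20-min dialysates were assayed by microbore HPLC-ECD. After three stable baselines: i.v. dose at time zero, threefold higher dose at 60 min. Saline 1 mL/kg controls; n = 7/group; % baseline; dose × time ANOVA, Bonferroni.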

[4] = tested on: extracellular 5-HT in nucleus accumbens; test: In vivo microdialysis in nucleus accumbens, dialysate 5-HT; design: species or system rat; details: male rats
Summary of the method: as §1

[5] = target: dopamine transporters (DAT) (Rattus norvegicus, UniProt P23977); test: Transporter release assay, [3H]MPP+ via DAT, rat brain synaptosomes; format: biochemical; details: for Times more potent than MDA at DAT release / Times more potent than MDMA at DAT release: ratio of EC50 values, synaptosomes; for Emax: read-out: DAT release %Emax; for DAT release %Emax: % of maximal release defined with 10 μM tyramine
dopamine transporters (DAT), sequence (P23977 whole entry): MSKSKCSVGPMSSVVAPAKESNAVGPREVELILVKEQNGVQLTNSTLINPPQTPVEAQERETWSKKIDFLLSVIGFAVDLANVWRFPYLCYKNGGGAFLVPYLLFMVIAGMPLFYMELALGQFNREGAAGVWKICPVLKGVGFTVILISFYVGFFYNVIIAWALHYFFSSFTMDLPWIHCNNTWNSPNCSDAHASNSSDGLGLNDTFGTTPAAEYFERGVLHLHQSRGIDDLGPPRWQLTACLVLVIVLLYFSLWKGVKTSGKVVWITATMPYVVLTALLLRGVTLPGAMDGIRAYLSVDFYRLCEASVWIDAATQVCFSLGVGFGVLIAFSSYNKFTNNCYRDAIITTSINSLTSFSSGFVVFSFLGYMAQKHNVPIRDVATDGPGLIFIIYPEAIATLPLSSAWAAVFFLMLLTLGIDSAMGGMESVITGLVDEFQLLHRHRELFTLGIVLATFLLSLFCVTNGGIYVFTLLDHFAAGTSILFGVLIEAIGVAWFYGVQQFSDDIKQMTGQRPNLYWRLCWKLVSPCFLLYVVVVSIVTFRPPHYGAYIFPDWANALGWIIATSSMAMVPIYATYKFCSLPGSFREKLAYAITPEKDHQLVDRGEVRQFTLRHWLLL
Summary of the method: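 Striatal synaptosomes from male Sprague-Dawley rats, prepared in 10% sucrose containing 1 μM reserpine; no unlabeled blockers added. Loaded 1 h to steady state with 9 nM [3H]MPP+ in Krebs-phosphate buffer; test compound at various concentrations added for 30 min. Ended by rapid vacuum filtration and scintillation counting of filter-bound radioactivity. EC50 by non-linear regression; efficacy relative to maximal release by 10 μM tyramine.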

[6] = tested on: human transporters (DAT, SERT); details: cited from earlier work; for DAT/SERT ratio from uptake inhibition potencies: transfected HEK cells, human transporters, ref Rickli et al. 2015; for DAT/SERT ratio in transfected cells: ref Luethi et al. 2019
[7] = tested on: dialysate dopamine in corpus striatum; details: oral 0.08 mmol/kg (~17 mg/kg), male CD-1 mice, ref Fuwa et al. 2016; cited from earlier work
mice = details: ref Dolan et al. (2017), cited from earlier work
[8] = tested on: dialysate 5-HT in corpus striatum; details: ref Fuwa et al. 2016, cited from earlier work
rats = rats trained with MDMA 1.5 mg/kg i.p., ref Dolan et al. (2017), cited from earlier work
[9] = ratio of EC50 values, synaptosomes
[10] = 1.0 mg/kg i.v. given 60 min after 0.3 mg/kg
[11] = 3 mg/kg i.v. given 60 min after 1 mg/kg

| Structure (SMILES) | EC50 [1] | Times more potent than MDA at NET release [1] | Emax [1] | EC50 [2] | Times more potent than MDA at SERT release [2, 9] | Emax [2] | Peak effect on ambulation above baseline (conscious male rats; [10]) | Duration of behavioral activation (forward ambulation) post-injection (conscious male rats) | Peak increase of dialysate dopamine above baseline [3] | Peak effect on dialysate 5-HT above baseline [4, 10] | EC50 [5] | Times more potent than MDA at DAT release [5] | Emax [5] | DAT/SERT ratio from uptake inhibition potencies [6] | DAT/SERT ratio in transfected cells [6] | NET release %Emax [1] | Times more potent than MDMA at NET release [1] | SERT release %Emax [2] | Times more potent than MDMA at SERT release [2, 9] | DAT release %Emax [5] | further results |
| --- | --- | --- | --- | --- | --- | --- | --- | --- | --- | --- | --- | --- | --- | --- | --- | --- | --- | --- | --- | --- | --- |
| CC(N)Cc1ccc2ccoc2c1 (stereo not shown) [6-APB, 1-(1-benzofuran-6-yl)propan-2-amine] | 14 ± 2 nM | 2–3 times | 98% | 36 ± 5 nM | 4.5 fold | 100% | 24 fold | at least 2 h | 8.4 fold | 16 fold | 10 ± 1 nM | 10 fold | 101% | 0.29 |  |  |  |  |  |  | Effect on locomotion vs saline (post hoc analysis) (conscious male rats; 0.3 mg/kg i.v.): failed to result in significant increases in locomotion; Increase of dialysate dopamine ([3]; 20 min after 0.3 mg/kg i.v.): 2.6 fold; Increase of dialysate dopamine ([3]; 40 min after 0.3 mg/kg i.v.): 3.3 fold |
| CNC(C)Cc1ccc2c(c1)OCO2 (racemic) [MDMA, (±)-3,4-methylenedioxymethamphetamine HCl, reference compound] | 90 ± 13 nM |  | 99% | 85 ± 16 nM |  | 104% |  |  |  |  | 120 ± 8 nM |  | 101% |  | 0.12 |  |  |  |  |  |  |
| CNC(C)Cc1ccc2ccoc2c1 (stereo not shown) [6-MAPB] |  |  |  |  |  |  |  |  |  |  |  |  |  |  |  | 100% | ≥ 3.75 times | 106% | up to 2.5 times | 106% | Times more potent than MDMA at DAT release [5]: at least 3 times |
| CC(N)Cc1ccc2occc2c1 (stereo not shown) [5-APB, 1-(1-Benzofuran-5-yl)propan-2-amine] | 21 ± 4 nM | 2–3 times | 103% | 19 ± 2 nM | 8.5 fold | 104% | 21 fold | at least 2 h | 6.7 fold | 17.7 fold | 31 ± 3 nM | 3.4 fold | 103% | 0.05 |  |  |  |  |  |  | Increase in dialysate dopamine [7]: 8 fold; ED50 for increase of forward locomotion (mice; i.p.): 3.27 mg/kg; Potency to stimulate activity, fold greater than that of MDMA (mice; Gatch et al. 2019): at least 3 fold; Times more potent than 5-MAPB at SERT release [2, 9]: 3.4 times; Ambulation above baseline at the 120 min point (conscious male rats; 60 min after 1.0 mg/kg i.v.): 14.0 fold; Increase in dialysate 5-HT ([8]; oral 0.08 mmol/kg (~17 mg/kg), corpus striatum, male CD-1 mice): 23 fold; Time the rise in extracellular 5-HT was maintained post-injection ([8]; oral 0.08 mmol/kg, mice): up to 3 h; ED50 to substitute for the MDMA stimulus cue (rats; i.p.): 0.27 mg/kg; Substitution for the discriminative stimulus effects of MDMA (rats): fully substitutes; Effect on dialysate dopamine vs saline (post hoc test) ([3]; 0.3 mg/kg i.v.): failed to significantly increase dopamine levels; Increase of dialysate 5-HT ([4]; 20 min after 0.3 mg/kg i.v.): 5.7 fold; Dialysate 5-HT above baseline at the 120 min point ([4]; 120 min point, 60 min after 1.0 mg/kg i.v.): 11.3 fold |
| CNC(C)Cc1ccc2occc2c1 (stereo not shown) [5-MAPB] |  |  |  |  |  |  |  |  |  |  |  |  |  |  |  | 99% | ≥ 3.75 times | 103% | up to 2.5 times | 103% | Times more potent than MDMA at DAT release [5]: at least 3 times |
| CC(N)Cc1ccc2c(c1)OCO2 (racemic) [MDA, (±)-3,4-Methylenedioxyamphetamine HCl, reference compound] | 47 ± 7 nM |  | 91% | 162 ± 28 nM |  | 109% |  | at least 2 h |  |  | 106 ± 7 nM |  | 104% |  | 0.25 |  |  |  |  |  | Effect on locomotion vs saline (post hoc analysis) (conscious male rats; 1 mg/kg i.v., first dose): did not significantly increase locomotion; Peak effect on ambulation above baseline (conscious male rats; [11]): 30 fold; Ambulation above baseline at the 120 min point (conscious male rats; 60 min after 3 mg/kg i.v.): about 18 fold; Peak effect on dialysate 5-HT above baseline ([4]; 1 mg/kg i.v., first dose): 4.6 fold; Peak effect on dialysate 5-HT above baseline [4, 11]: 11.2 fold; Fold less potent than 5-APB and 6-APB at increasing dialysate 5-HT ([4]; in vivo microdialysis, i.v.): 3 fold |
